From the M2OR odorant receptor database

How the values were obtained:
Details in all cases: stereoisomer not certain
OR5D13 (Homo sapiens) = OR5D13 (Homo sapiens) (UniProt Q8NGL4)
Outline: (§1)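 Whether a receptor–molecule pair is responsive (active) rests on the original authors' judgment that its measured signal was statistically different from baseline. Pairs without that judgment are non-responsive (inactive). Sources used varied assay methods, commonly transient luciferase assays in mammalian cell lines.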

OR5D14 (Homo sapiens) = OR5D14 (Homo sapiens) (UniProt Q8NGL3)
Outline: as §1

OR5D16 (Homo sapiens) = OR5D16 (Homo sapiens) (UniProt Q8NGK9)
Outline: as §1

OR5D18 (Homo sapiens) = OR5D18 (Homo sapiens) (UniProt Q8NGL1)
Outline: as §1

OR5DD C62Y = test system: OR5DD C62Y
Outline: as §1

OR5DE S249A L290P = test system: OR5DE S249A L290P
Outline: as §1

OR5DG A156T = test system: OR5DG A156T
Outline: as §1

OR5DI = test system: OR5DI
Outline: as §1

OR5F1 (Homo sapiens) = OR5F1 (Homo sapiens) (UniProt O95221)
Outline: as §1

OR5F1 = test system: OR5F1
Outline: as §1

OR5H1 (Homo sapiens) = OR5H1 (Homo sapiens) (UniProt A6NKK0)
Outline: as §1

OR5H1 F17L A30T H56Q = test system: OR5H1 F17L A30T H56Q
Outline: as §1

OR5H1 T181N = test system: OR5H1 T181N
Outline: as §1

OR5H14 (Homo sapiens) = OR5H14 (Homo sapiens) (UniProt A6NHG9)
Outline: as §1

OR5H15 (Homo sapiens) = OR5H15 (Homo sapiens) (UniProt A6NDH6)
Outline: as §1

OR5H1 = test system: OR5H1
Outline: as §1

OR5H2 = test system: OR5H2
Outline: as §1

OR5H6 (Homo sapiens) = OR5H6 (Homo sapiens) (UniProt Q8NGV6)
Outline: as §1

OR5G3 (Homo sapiens) = OR5G3 (Homo sapiens) (UniProt P0C626)
Outline: as §1

OR5H8 (Homo sapiens) = OR5H8 (Homo sapiens) (UniProt P0DN80)
Outline: as §1

Measured: odorant receptor agonist call;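 note: active if original authors judged signal statistically different from baseline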

OR5H15 (Homo sapiens), sequence (A6NDH6 whole entry): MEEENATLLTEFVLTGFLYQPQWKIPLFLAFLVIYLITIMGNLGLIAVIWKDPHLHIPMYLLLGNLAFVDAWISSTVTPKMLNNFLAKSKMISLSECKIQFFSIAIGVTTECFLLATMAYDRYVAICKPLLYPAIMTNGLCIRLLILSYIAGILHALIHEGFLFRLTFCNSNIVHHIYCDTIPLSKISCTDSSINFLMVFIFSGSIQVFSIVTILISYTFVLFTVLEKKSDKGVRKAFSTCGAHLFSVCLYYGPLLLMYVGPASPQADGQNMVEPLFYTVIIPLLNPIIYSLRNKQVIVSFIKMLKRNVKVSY
OR5D13 (Homo sapiens), sequence (Q8NGL4 whole entry): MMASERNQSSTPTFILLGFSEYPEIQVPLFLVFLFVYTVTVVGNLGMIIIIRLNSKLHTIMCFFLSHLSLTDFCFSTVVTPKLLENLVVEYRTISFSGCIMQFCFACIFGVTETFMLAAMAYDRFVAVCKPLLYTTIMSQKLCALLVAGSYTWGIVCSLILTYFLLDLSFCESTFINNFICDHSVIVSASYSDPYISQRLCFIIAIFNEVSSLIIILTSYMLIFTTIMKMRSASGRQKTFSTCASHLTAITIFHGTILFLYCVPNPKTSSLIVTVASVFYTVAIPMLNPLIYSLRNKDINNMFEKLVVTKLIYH
OR5D14 (Homo sapiens), sequence (Q8NGL3 whole entry): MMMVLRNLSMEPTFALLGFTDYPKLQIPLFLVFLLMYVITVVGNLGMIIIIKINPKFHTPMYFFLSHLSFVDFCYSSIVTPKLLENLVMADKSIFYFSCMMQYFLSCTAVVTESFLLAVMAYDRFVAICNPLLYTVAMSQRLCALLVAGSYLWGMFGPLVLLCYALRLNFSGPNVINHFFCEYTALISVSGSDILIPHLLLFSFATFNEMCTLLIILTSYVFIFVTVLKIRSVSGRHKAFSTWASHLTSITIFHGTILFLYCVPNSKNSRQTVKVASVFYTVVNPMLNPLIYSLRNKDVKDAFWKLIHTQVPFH
OR5F1 (Homo sapiens), sequence (O95221 whole entry): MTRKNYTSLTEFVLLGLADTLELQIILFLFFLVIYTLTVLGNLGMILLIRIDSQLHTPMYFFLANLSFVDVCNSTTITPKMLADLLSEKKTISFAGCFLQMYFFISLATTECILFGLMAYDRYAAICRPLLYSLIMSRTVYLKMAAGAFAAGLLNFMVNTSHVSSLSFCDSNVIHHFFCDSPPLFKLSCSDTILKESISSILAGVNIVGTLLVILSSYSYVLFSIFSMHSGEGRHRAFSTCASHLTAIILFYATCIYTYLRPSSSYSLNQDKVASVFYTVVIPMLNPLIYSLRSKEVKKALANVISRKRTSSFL
OR5H6 (Homo sapiens), sequence (Q8NGV6 whole entry): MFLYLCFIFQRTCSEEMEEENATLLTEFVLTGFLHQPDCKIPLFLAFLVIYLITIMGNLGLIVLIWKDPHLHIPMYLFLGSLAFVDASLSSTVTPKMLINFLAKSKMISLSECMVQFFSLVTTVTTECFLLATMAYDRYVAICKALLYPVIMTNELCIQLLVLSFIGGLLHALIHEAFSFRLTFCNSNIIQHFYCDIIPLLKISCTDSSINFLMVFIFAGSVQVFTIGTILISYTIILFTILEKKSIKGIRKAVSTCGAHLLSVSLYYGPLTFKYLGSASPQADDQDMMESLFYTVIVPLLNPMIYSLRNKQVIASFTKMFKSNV
OR5H14 (Homo sapiens), sequence (A6NHG9 whole entry): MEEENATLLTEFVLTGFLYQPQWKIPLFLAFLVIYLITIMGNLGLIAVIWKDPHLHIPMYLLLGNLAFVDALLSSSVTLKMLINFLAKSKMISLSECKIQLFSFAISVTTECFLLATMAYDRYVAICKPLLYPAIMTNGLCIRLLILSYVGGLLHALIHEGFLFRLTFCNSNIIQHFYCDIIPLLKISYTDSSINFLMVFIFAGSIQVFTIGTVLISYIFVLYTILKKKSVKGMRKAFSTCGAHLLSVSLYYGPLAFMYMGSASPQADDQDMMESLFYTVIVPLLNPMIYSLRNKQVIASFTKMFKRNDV
OR5D18 (Homo sapiens), sequence (Q8NGL1 whole entry): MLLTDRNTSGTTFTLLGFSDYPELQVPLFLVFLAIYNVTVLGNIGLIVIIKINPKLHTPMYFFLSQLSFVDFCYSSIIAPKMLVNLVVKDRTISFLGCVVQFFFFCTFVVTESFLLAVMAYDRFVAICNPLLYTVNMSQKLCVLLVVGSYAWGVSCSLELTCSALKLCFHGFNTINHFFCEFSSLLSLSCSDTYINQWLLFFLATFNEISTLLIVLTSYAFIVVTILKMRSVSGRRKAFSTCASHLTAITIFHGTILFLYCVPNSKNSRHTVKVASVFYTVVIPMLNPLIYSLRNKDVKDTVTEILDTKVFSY
OR5H2, sequence (as listed by the source): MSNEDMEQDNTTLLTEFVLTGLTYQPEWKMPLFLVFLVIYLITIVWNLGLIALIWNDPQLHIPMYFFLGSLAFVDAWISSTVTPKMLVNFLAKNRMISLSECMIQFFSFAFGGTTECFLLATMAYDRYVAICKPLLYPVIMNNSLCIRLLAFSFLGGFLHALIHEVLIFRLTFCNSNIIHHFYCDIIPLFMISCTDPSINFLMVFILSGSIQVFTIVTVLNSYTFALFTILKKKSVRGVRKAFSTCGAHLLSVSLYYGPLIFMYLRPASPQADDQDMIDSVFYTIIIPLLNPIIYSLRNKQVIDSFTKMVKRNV
OR5D16 (Homo sapiens), sequence (Q8NGK9 whole entry): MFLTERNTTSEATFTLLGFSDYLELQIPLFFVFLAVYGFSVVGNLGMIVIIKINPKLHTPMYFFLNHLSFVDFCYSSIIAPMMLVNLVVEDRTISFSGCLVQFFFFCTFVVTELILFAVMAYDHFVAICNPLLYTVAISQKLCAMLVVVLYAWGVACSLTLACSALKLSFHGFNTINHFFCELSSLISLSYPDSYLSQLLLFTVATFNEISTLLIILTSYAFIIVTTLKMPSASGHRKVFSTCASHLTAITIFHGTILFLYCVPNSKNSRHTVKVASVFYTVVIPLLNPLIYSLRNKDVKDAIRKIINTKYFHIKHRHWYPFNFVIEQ
OR5H1 T181N, sequence (as listed by the source, stated change not applied): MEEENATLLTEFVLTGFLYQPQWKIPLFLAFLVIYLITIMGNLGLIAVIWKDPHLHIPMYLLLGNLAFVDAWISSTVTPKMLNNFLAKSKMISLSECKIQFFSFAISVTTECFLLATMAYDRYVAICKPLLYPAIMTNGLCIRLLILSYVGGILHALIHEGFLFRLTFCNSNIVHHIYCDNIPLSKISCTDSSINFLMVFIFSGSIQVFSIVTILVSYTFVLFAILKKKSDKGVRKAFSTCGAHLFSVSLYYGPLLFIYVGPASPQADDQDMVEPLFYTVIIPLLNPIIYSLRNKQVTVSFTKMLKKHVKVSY
OR5H8 (Homo sapiens), sequence (P0DN80 whole entry): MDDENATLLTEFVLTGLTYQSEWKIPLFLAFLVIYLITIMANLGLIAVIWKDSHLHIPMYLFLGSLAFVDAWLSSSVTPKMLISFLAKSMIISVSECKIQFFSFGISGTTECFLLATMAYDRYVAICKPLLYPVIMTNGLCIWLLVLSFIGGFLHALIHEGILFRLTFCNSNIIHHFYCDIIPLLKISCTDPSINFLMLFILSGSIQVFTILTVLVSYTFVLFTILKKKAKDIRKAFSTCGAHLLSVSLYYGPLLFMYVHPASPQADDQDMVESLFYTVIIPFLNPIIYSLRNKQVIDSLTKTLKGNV
OR5H1, sequence (as listed by the source): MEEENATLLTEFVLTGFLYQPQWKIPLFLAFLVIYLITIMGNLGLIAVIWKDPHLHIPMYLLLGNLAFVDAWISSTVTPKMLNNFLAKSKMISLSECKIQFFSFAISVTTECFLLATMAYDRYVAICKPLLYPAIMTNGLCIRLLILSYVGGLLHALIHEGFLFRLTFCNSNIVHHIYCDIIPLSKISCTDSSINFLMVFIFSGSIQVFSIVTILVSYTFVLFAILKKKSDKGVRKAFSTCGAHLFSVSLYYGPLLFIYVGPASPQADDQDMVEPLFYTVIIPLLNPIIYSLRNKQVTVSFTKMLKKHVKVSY
OR5DG A156T, sequence (as listed by the source, stated change not applied): as the sequence (Q8NGK9 whole entry) above, with A156T counted along it
OR5G3 (Homo sapiens), sequence (P0C626 whole entry): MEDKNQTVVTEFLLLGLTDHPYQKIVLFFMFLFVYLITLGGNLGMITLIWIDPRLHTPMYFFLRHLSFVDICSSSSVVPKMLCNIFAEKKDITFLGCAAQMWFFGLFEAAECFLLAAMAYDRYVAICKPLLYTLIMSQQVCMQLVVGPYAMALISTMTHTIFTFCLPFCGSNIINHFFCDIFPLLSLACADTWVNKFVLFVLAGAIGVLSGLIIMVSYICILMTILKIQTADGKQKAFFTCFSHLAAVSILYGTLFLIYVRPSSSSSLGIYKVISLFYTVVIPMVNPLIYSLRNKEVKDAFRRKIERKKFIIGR
OR5F1, sequence (as listed by the source): as the sequence (O95221 whole entry) above, with S294N counted along it
OR5DD C62Y, sequence (as listed by the source, stated change not applied): as the sequence (Q8NGL4 whole entry) above, with C62Y counted along it
OR5H1 (Homo sapiens), sequence (A6NKK0 whole entry): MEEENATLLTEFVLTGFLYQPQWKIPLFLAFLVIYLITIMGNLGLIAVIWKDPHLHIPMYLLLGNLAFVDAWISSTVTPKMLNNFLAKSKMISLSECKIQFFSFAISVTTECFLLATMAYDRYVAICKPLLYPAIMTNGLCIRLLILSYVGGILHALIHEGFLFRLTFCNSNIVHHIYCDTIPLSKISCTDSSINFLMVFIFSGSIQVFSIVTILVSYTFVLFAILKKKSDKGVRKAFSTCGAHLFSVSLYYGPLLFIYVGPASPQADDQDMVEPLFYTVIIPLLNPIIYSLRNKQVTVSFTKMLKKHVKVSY
OR5DI, sequence (as listed by the source): as the sequence (Q8NGL1 whole entry) above, with N136D counted along it

C=CCOC(=O)Cc1ccccc1
not listed: OR5G3 (Homo sapiens) | OR5H8 (Homo sapiens)
inactive: all other assays above

Cc1c([N+](=O)[O-])c(C)c([N+](=O)[O-])c(C(C)(C)C)c1[N+](=O)[O-]
inactive: OR5D13 (Homo sapiens) | OR5D14 (Homo sapiens) | OR5D16 (Homo sapiens) | OR5D18 (Homo sapiens) | OR5F1 (Homo sapiens) | OR5G3 (Homo sapiens) | OR5H14 (Homo sapiens) | OR5H15 (Homo sapiens) | OR5H2 | OR5H6 (Homo sapiens) | OR5H8 (Homo sapiens)
